# Experimental data published in ChEMBL document CHEMBL1136923, “Highly potent, orally available anti-inflammatory broad-spectrum chemokine inhibitors” (J Med Chem, 2009).
# How the values were obtained:
# [1] = system: Mus musculus; assay: Antiinflammatory activity in mouse assessed as inhibition of LPS-induced TNFalpha upregulation at 0.003 mg, sc measured 2 hrs after LPS challenge; assay type: functional
# In short: (§1)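 Murine sublethal endotoxemia: LPS given intraperitoneally, with serum TNF-α measured 2 h after the LPS injection as the end point. Compound was given subcutaneously or orally. Vehicle was 0.6% DMSO and 1% carboxymethylcellulose (final concentrations) in sterile water. Effect is reported as % relative to control.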
# [2] = system: Mus musculus; assay: Antiinflammatory activity in mouse assessed as inhibition of LPS-induced TNFalpha upregulation at 0.003 ug, sc measured 2 hrs after LPS challenge; assay type: functional; in short: as §1
# [3] = system: Mus musculus; assay: Antiinflammatory activity in sc dosed mouse assessed as inhibition of LPS-induced TNFalpha upregulation measured 2 hrs after LPS challenge relative to control; assay type: functional
# In short: (§2)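 Murine sublethal LPS endotoxemia screen. LPS is injected intraperitoneally and serum TNF-α is measured 2 h later as the end point. Compound is given subcutaneously or orally in a vehicle of 0.6% DMSO plus 1% carboxymethylcellulose (final concentrations) in sterile water. Values are % relative to control.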
# [4] = system: Mus musculus; assay: Antiinflammatory activity in mouse assessed as inhibition of LPS-induced TNFalpha upregulation at 0.12 mg, sc measured 2 hrs after LPS challenge; assay type: functional
# In short: (§3)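 Sublethal murine endotoxemia with LPS given intraperitoneally. Compound was given subcutaneously in vehicle of 0.6% DMSO and 1% carboxymethylcellulose (final concentrations) in sterile water. Serum TNF-α was measured 2 h after LPS injection. Values are expressed as % relative to control.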
# [5] = system: Mus musculus; assay: Antiinflammatory activity in mouse assessed as inhibition of LPS-induced TNFalpha upregulation at 300 pg, sc measured 2 hrs after LPS challenge; assay type: functional; in short: as §3
# [6] = system: Mus musculus; assay: Antiinflammatory activity in sc dosed mouse assessed as inhibition of LPS-induced TNFalpha upregulation measured 2 hrs after LPS challenge; assay type: functional
# [7] = system: Mus musculus; assay: Antiinflammatory activity in mouse assessed as inhibition of LPS-induced TNFalpha upregulation at 0.03 mg, sc measured 2 hrs after LPS challenge; assay type: functional; in short: as §3
# [8] = system: Mus musculus; assay: Antiinflammatory activity in mouse assessed as inhibition of LPS-induced TNFalpha upregulation at 0.06 mg, sc measured 2 hrs after LPS challenge; assay type: functional; in short: as §3
# [9] = system: Mus musculus; assay: Antiinflammatory activity in mouse assessed as inhibition of LPS-induced TNFalpha upregulation at 0.015 mg, sc measured 2 hrs after LPS challenge; assay type: functional; in short: as §3
# [10] = system: Mus musculus; assay: Antiinflammatory activity in mouse assessed as inhibition of LPS-induced TNFalpha upregulation at 0.03 ug, sc measured 2 hrs after LPS challenge; assay type: functional; in short: as §1
# [11] = system: Mus musculus; assay: Antiinflammatory activity in mouse assessed as inhibition of LPS-induced TNFalpha upregulation at 0.3 ug, sc measured 2 hrs after LPS challenge; assay type: functional; in short: as §1
# [12] = target: C-C chemokine receptor type 2 (Homo sapiens) (UniProt P41597); assay: Antagonist activity at CCR2 in human THP1 cells assessed as inhibition of CCL2-induced chemotaxis after 2 hrs by microtiter format trans-well migration assay; assay type: functional, cell-based; details: THP-1
# Chain of C-C chemokine receptor type 2 (Homo sapiens) (P41597 whole entry, looked up): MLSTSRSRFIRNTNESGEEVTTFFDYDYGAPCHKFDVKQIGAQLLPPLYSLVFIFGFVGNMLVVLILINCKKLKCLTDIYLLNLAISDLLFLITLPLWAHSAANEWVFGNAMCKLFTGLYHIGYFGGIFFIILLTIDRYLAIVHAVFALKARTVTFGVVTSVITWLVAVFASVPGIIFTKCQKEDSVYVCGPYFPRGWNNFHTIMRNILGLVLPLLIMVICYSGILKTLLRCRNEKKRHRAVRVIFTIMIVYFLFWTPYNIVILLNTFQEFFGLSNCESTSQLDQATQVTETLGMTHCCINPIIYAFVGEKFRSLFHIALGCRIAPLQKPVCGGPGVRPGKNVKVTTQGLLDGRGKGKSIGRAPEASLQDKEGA
# In short: (§4)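 Microtiter trans-well migration assay in Gey's balanced salt solution with 1 mg/mL endotoxin-free BSA, no fetal calf serum. Migration ran 2 h at 37 °C. Compounds dissolved in DMSO and added to both top and bottom compartments, final DMSO 1%.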
# [13] = target: C-C chemokine receptor type 2 (Homo sapiens) (UniProt P41597); assay: Antagonist activity at CCR2 in human THP1 cells assessed as inhibition of CCL2-induced chemotaxis at 1 nM after 2 hrs by microtiter format trans-well migration assay; assay type: functional, cell-based; details: THP-1; in short: as §4
# [14] = AUC (0 to t) in Sprague-Dawley rat at 3 mg/kg, po administered as single dose; assay type: ADME, organism-based; design: dose 3 mg/kg, route oral; details: plasma
# In short: (§5)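 Male Sprague-Dawley rats, three per compound per route, single dose. IV vehicle 5% DMSO in 0.9% saline; oral gavage vehicle 1% carboxymethylcellulose in 0.9% saline; fed ad libitum. Plasma taken 5–480 min post-dose, extracted with 0.1% formic acid in acetonitrile, quantified by LC/MS/MS (positive mode). AUC(0–t) by linear/log trapezoidal rule; IV curve back-extrapolated assuming initial volume 0.26 L/kg.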
# [15] = Clearance in Sprague-Dawley rat at 1 mg/kg, iv administered as single dose; assay type: ADME, organism-based; design: dose 1 mg/kg, route intravenous; details: in vivo
# In short: (§6)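 Male Sprague-Dawley rats, three per compound, receive a single intravenous dose in 5% DMSO in 0.9% saline. Food and water are given ad libitum. Plasma is taken at 5, 15, 30, 60, 120, 180, 240 and 480 min. Drug is measured by LC/MS/MS after extraction with 0.1% formic acid in acetonitrile. The curve is back-extrapolated to time zero assuming an initial volume of 0.26 L/kg.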
# [16] = target: C-C chemokine receptor type 2 (Homo sapiens) (UniProt P41597); assay: Antagonist activity at CCR2 in human THP1 cells assessed as inhibition of CCL2-induced chemotaxis at 100 nM after 2 hrs by microtiter format trans-well migration assay; assay type: functional, cell-based; details: THP-1; in short: as §4
# [17] = system: Mus musculus; assay: Antiinflammatory activity in mouse assessed as inhibition of LPS-induced TNFalpha upregulation at 0.00013 mg, sc measured 2 hrs after LPS challenge; assay type: functional
# In short: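 Murine sublethal endotoxemia: LPS given intraperitoneally, serum TNF-α measured 2 h after LPS injection. Compound vehicle 0.6% DMSO plus 1% carboxymethylcellulose (final concentrations) in sterile water.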
# [18] = system: Mus musculus; assay: Antiinflammatory activity in mouse assessed as inhibition of LPS-induced TNFalpha upregulation at 0.0013 mg, sc measured 2 hrs after LPS challenge; assay type: functional; in short: as §1
# [19] = system: Mus musculus; assay: Antiinflammatory activity in mouse assessed as inhibition of LPS-induced TNFalpha upregulation at 0.0055 ug, sc measured 2 hrs after LPS challenge; assay type: functional; in short: as §1
# [20] = target: C-C chemokine receptor type 2 (Homo sapiens) (UniProt P41597); assay: Antagonist activity at CCR2 in human THP1 cells assessed as inhibition of CCL2-induced chemotaxis at 0.01 nM after 2 hrs by microtiter format trans-well migration assay; assay type: functional, cell-based; details: THP-1; in short: as §4
# [21] = system: Mus musculus; assay: Antiinflammatory activity in mouse assessed as inhibition of LPS-induced TNFalpha upregulation at 0.0023 ug, po measured 2 hrs after LPS challenge; assay type: functional; in short: as §1
# [22] = target: C-C chemokine receptor type 2 (Homo sapiens) (UniProt P41597); assay: Antagonist activity at CCR2 in human THP1 cells assessed as inhibition of CCL2-induced chemotaxis at 1000 nM after 2 hrs by microtiter format trans-well migration assay; assay type: functional, cell-based; details: THP-1; in short: as §4
# [23] = system: Mus musculus; assay: Antiinflammatory activity in mouse assessed as inhibition of LPS-induced TNFalpha upregulation at 0.013 mg, sc measured 2 hrs after LPS challenge; assay type: functional; in short: as §1
# [24] = system: Mus musculus; assay: Antiinflammatory activity in mouse assessed as inhibition of LPS-induced TNFalpha upregulation at 0.016 ug, po measured 2 hrs after LPS challenge; assay type: functional; in short: as §1
# [25] = system: Mus musculus; assay: Antiinflammatory activity in mouse assessed as inhibition of LPS-induced TNFalpha upregulation at 0.61 ug, po measured 2 hrs after LPS challenge; assay type: functional; in short: as §1
# [26] = target: C-C chemokine receptor type 2 (Homo sapiens) (UniProt P41597); assay: Antagonist activity at CCR2 in human THP1 cells assessed as inhibition of CCL2-induced chemotaxis at 0.1 nM after 2 hrs by microtiter format trans-well migration assay; assay type: functional, cell-based; details: THP-1; in short: as §4
# [27] = system: Mus musculus; assay: Antiinflammatory activity in po dosed mouse assessed as inhibition of LPS-induced TNFalpha upregulation measured 2 hrs after LPS challenge; assay type: functional
# [28] = system: Mus musculus; assay: Antiinflammatory activity in po dosed mouse assessed as inhibition of LPS-induced TNFalpha upregulation measured 2 hrs after LPS challenge relative to control; assay type: functional; in short: as §2
# [29] = system: Mus musculus; assay: Antiinflammatory activity in mouse assessed as inhibition of LPS-induced TNFalpha upregulation at 0.016 mg, po measured 2 hrs after LPS challenge; assay type: functional; in short: as §1
# [30] = AUC (0 to t) in Sprague-Dawley rat at 1 mg/kg, iv administered as single dose; assay type: ADME, organism-based, Plasma; design: dose 1 mg/kg, route intravenous; details: Sprague-Dawley, plasma; in short: as §5
# [31] = target: C-C chemokine receptor type 2 (Homo sapiens) (UniProt P41597); assay: Antagonist activity at CCR2 in human THP1 cells assessed as inhibition of CCL2-induced chemotaxis at 10 nM after 2 hrs by microtiter format trans-well migration assay; assay type: functional, cell-based; details: THP-1; in short: as §4
# [32] = system: Mus musculus; assay: Antiinflammatory activity in mouse assessed as inhibition of LPS-induced TNFalpha upregulation at 0.013 ug, sc measured 2 hrs after LPS challenge; assay type: functional; in short: as §1
# [33] = Cmax in Sprague-Dawley rat at 3 mg/kg, po administered as single dose; assay type: ADME, organism-based; design: dose 3 mg/kg, route oral; details: in vivo
# In short: (§7)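 Male Sprague-Dawley rats, three per compound, receive a single oral dose by gavage in 1% carboxymethylcellulose in 0.9% saline, with food and water ad libitum. Plasma is sampled from 5 to 480 min and drug is quantified by positive-mode LC/MS/MS after acetonitrile/formic acid extraction. The lower limit of quantitation is about 2 ng/mL. Exposure is AUC(0→t) by the linear/log trapezoidal rule, and F is oral fractional bioavailability.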
# [34] = Half life in Sprague-Dawley rat at 3 mg/kg, po administered as single dose; assay type: ADME, organism-based; design: dose 3 mg/kg, route oral; details: in vivo; in short: as §7
# [35] = Fractional bioavailability in Sprague-Dawley rat at 3 mg/kg, po administered as single dose; assay type: ADME, organism-based; details: in vivo; in short: as §7
# [36] = Volume of distribution at steady state in Sprague-Dawley rat at 1 mg/kg, iv administered as single dose; assay type: ADME, organism-based; design: dose 1 mg/kg, route intravenous; details: in vivo, read-out: Vdss; in short: as §6
# [37] = system: Mus musculus; assay: Antiinflammatory activity in mouse assessed as inhibition of LPS-induced TNFalpha upregulation at […], sc measured 2 hrs after LPS challenge; assay type: functional; in short: as §1
# [38] = system: Mus musculus; assay: Antiinflammatory activity in mouse assessed as inhibition of LPS-induced TNFalpha upregulation at 0.057 ug, po measured 2 hrs after LPS challenge; assay type: functional; in short: as §1
# [39] = system: Mus musculus; assay: Antiinflammatory activity in mouse assessed as inhibition of LPS-induced TNFalpha upregulation at 450 pg, po measured 2 hrs after LPS challenge; assay type: functional; in short: as §1
# [40] = Half life in Sprague-Dawley rat at 1 mg/kg, iv administered as single dose; assay type: ADME, organism-based; design: dose 1 mg/kg, route intravenous; details: in vivo; in short: as §6
compound,measurement,setting,value
C[C@@H]1C[C@H]2[C@@H]3CCC4=CC(=O)C=C[C@]4(C)[C@@]3(F)[C@@H](O)C[C@]2(C)[C@@]1(O)C(=O)CO [DEXAMETHASONE],inhibition (INH),[1],75%
same,inhibition (INH),[2],31%
same,inhibition (INH),[3],90%
same,inhibition (INH),[4],88%
same,inhibition (INH),[5],24%
same,ED50,[6],3 µg/kg
same,inhibition (INH),[7],90%
same,inhibition (INH),[8],87%
same,inhibition (INH),[9],84%
same,inhibition (INH),[10],33%
same,inhibition (INH),[11],69%
CC(C)(C)C(=O)N[C@H]1CCCCNC1=O,ED50,[12],0.04 nM
same,inhibition,[13],101%
same,AUC(0-t),[14],8220 ng·h/mL
same,clearance,[15],6.8 mL/min/kg
same,inhibition,[16],101%
same,inhibition (INH),[17],81%
same,inhibition (INH),[18],94%
same,inhibition (INH),[19],73%
same,inhibition,[20],33%
same,inhibition (INH),[21],41%
same,inhibition,[22],102%
same,inhibition (INH),[3],90%
same,inhibition (INH),[23],91%
same,inhibition (INH),[24],70%
same,inhibition (INH),[25],80%
same,inhibition,[26],80%
same,ED50,[27],0.1 µg/kg
same,inhibition (INH),[28],80%
same,ED50,[6],0.1 µg/kg
same,inhibition (INH),[29],83%
same,AUC(0-t),[30],3860 ng·h/mL
same,inhibition,[31],102%
same,inhibition (INH),[32],80%
same,Cmax,[33],989 ng/mL
same,half-life,[34],2.8 h
same,bioavailability,[35],71%
same,Vd,[36],0.7 L/kg
same,inhibition (INH),[37],44%
same,inhibition (INH),[38],76%
same,inhibition (INH),[39],43%
same,half-life,[40],2.02 h
